From ChEMBL document CHEMBL4130564, “Indolylalkyltriphenylphosphonium Analogues Are Membrane-Depolarizing Mycobactericidal Agents” (ACS Med Chem Lett, 2017)
Calls of active or inactive are those of the source. The calls are words filed in the database; no cut-off is given here.

Key:
[1] = tested on: Mycobacterium tuberculosis; test: Bactericidal activity against Mycobacterium bovis BCG ATCC 35734 assessed as suppression of reductive capacity by measuring decrease in formazan formation at 100 uM after 0.5 to 1 hr by MTT reduction assay; type: functional; parameters: scale not given: the % may be the effect or the level left
In short: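 BCG cultures exposed to 0.2–100 μM for 30 min and 1 h, then MTT added; formazan production read at 595 nm against drug-free basal absorbance; CCCP 100 μM reference; representative of two independent experiments.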

[2] = tested on: Mycobacterium tuberculosis; test: Bactericidal activity against Mycobacterium bovis BCG ATCC 35734 assessed as reduction in membrane potential by measuring red to green fluorescent ratio at 100 uM measured at 3 hrs by DiOC2-dye based fluorescence assay; type: functional, organism-based; conditions: BCG str. ATCC 35743

## N#CC(C#N)=NNc1cccc(Cl)c1 [CARBONYL CYANIDE M-CHLOROPHENYLHYDRAZONE]
[1]
  Activity: 50%
[2]
  Activity: Active
